Here are results for 12 compounds from ChEMBL document CHEMBL1152353, “Pyrimido[5,4-e][1,2,4]triazine-5,7(1H,6H)-dione derivatives as novel small molecule chaperone amplifiers” (Bioorg Med Chem Lett, 2009).

The source made the active and inactive calls. No cut-off for these calls is given here.

The first data set concerns SK-N-SH. The experiment in a line: Cytoprotection against rotenone stress-induced toxicity in human SK-N-SH cells after 48 hrs by MTS assay. It counts as functional, cell-based. As to conditions: Homo sapiens, SK-N-SH, 48 h; read-out: EC50. Put shortly: (§1)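 SK-N-SH neuroblastoma cells (within passage 6) seeded in DMEM with 0.1% FBS for 18 h, then fresh medium with 200 nM rotenone (final) plus compound, 0.019 to 10 µM. Incubated 48 h, then MTS viability read. Cytoprotection expressed as viability increase over the rotenone DMSO control; EC50 = concentration giving half-maximal protection. Data averaged over multiple tests.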
For orientation: Tetrazolium assays rely on reduction of a dye to a coloured formazan, in cell work by metabolically active cells.
By EC50 is commonly meant the concentration giving half of the maximal effect. Regarding `CCn1nc(-c2ccc(C)o2)nc2c(=O)n(C)c(=O)nc1-2`, the EC50 stood at 1.84 µM.
On the same count and under the same terms, then `CCCCn1nc(-c2ccc(C)s2)[n+]([O-])c2c(=O)n(C)c(=O)nc1-2`, with 0.19 µM; and `CCCCn1nc(-c2ncc[nH]2)nc2c(=O)n(C)c(=O)nc1-2`, with 0.3 µM; and `CCCCn1nc(-c2ccc(C)o2)nc2c(=O)n(C)c(=O)nc1-2`, with 0.33 µM.
On the same count and under the same terms, then `CCCCn1nc(-c2ccc[nH]2)[n+]([O-])c2c(=O)n(C)c(=O)nc1-2`, with 0.64 µM.

Still in this data set, the particulars now being: sk-n-sh.
As for `Cn1c(=O)nc2[nH]nc(-c3cccs3)nc-2c1=O`, the EC50 result is “Not Active”.
Regarding `Cn1c(=O)nc2n(Cc3ccc(F)cc3)nc(-c3nc4ccccc4s3)nc-2c1=O`, the EC50 result is “Not Active”.

System in the next data set: not listed separately
Kind of data set: Cytotoxicity against human HeLa cells after 72 hrs by MTS assay. Format: cell-based. As to conditions: HeLa cells. An outline of the steps: (§2)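 HeLa (8000 cells/well) or SK-N-SH (14,000 cells/well) cells seeded in DMEM with 10% FBS for 18 h. Compound added at 1:200 dilution, final 0.3 to 80 µM, 0.5% v/v DMSO. Exposure 72 h, then MTS/PMS for 4 h, SDS to 1.4% w/v, absorbance at 492 nm. CC50 = concentration giving half-maximal cytotoxicity.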
Usually CC50 stands for the concentration that lowers cell viability or growth by half. With `CCn1nc(-c2ccco2)nc2c(=O)n(C)c(=O)nc1-2`, the CC50 at 72 h amounted to 5.6 µM.
In turn, `CCn1nc(-c2ccc(C)o2)nc2c(=O)n(C)c(=O)nc1-2` returned a CC50 at 72 h of 22.3 µM.
`CCCCn1nc(-c2ccc(C)s2)[n+]([O-])c2c(=O)n(C)c(=O)nc1-2`: the midpoint of cytotoxicity, the CC50 at 72 h, lay at 6.6 µM.
Turning to `CCCCn1nc(-c2ncc[nH]2)nc2c(=O)n(C)c(=O)nc1-2`, the CC50 at 72 h worked out at 3.6 µM.
The same measure, in the same setting: then `CCCCn1nc(-c2ccc(C)o2)nc2c(=O)n(C)c(=O)nc1-2`, with 7.8 µM; and `CCn1nc(-c2ccc(C)o2)[n+]([O-])c2c(=O)n(C)c(=O)nc1-2`, with 9.8 µM; and `CCCCn1nc(-c2ccc(C)s2)nc2c(=O)n(C)c(=O)nc1-2`, with 15.3 µM.
The same measure, in the same setting: then `Cn1c(=O)nc2n(Cc3ccc(F)cc3)nc(-c3nc4ccccc4s3)nc-2c1=O`, with 23.4 µM.
The same measure, in the same setting: in the case of `CCCCn1nc(-c2ccc(C)o2)[n+]([O-])c2c(=O)n(C)c(=O)nc1-2` it was 9 µM.
Take `CCCCn1nc(-c2ccc[nH]2)[n+]([O-])c2c(=O)n(C)c(=O)nc1-2`: the CC50 at 72 h was 6.3 µM.
Still for that read-out and setting: then `Cn1c(=O)[nH]c2nnc(-c3cccs3)nc2c1=O`, with above 80 µM.

In a further data set the test system is SK-N-SH. Kind of data set: Cytoprotection against rotenone stress-induced toxicity in human SK-N-SH cells at 1.25 uM after 48 hrs by MTS assay. It counts as functional.
Conditions: not given
An outline of the steps:
as §1
Take `CCn1nc(-c2ccco2)nc2c(=O)n(C)c(=O)nc1-2`: the Activity turned out to be 64%.
On the same count and under the same terms, in the case of `CCn1nc(-c2ccc(C)o2)[n+]([O-])c2c(=O)n(C)c(=O)nc1-2` it was 56%.
Same read-out and setting: then `CCCCn1nc(-c2ccc(C)s2)nc2c(=O)n(C)c(=O)nc1-2`, with 44%; and `CCCCn1nc(-c2ccc(C)o2)[n+]([O-])c2c(=O)n(C)c(=O)nc1-2`, with 49%.

System in the next data set: not listed separately
Kind of data set: Cytotoxicity against human SK-N-SH cells after 72 hrs by MTS assay.
Conditions: not given
Format: cell-based. Put shortly: as §2
Regarding `CCn1nc(-c2ccco2)nc2c(=O)n(C)c(=O)nc1-2`, the CC50 at 72 h was found to be 2.8 µM.
`CCn1nc(-c2ccc(C)o2)nc2c(=O)n(C)c(=O)nc1-2` yielded a CC50 at 72 h of 8.2 µM.
In turn, `CCCCn1nc(-c2ccc(C)s2)[n+]([O-])c2c(=O)n(C)c(=O)nc1-2` had a half-maximal cytotoxic concentration (CC50) at 72 h of 7.2 µM.
Consider `CCCCn1nc(-c2ncc[nH]2)nc2c(=O)n(C)c(=O)nc1-2`, for which the CC50 at 72 h stood at 1.3 µM.
`CCCCn1nc(-c2ccc(C)o2)nc2c(=O)n(C)c(=O)nc1-2` gave a CC50 at 72 h of 5.3 µM.
Consider `CCn1nc(-c2ccc(C)o2)[n+]([O-])c2c(=O)n(C)c(=O)nc1-2`, for which it took 3.3 µM to reach half-maximal cytotoxicity (CC50 at 72 h).
In the case of `CCCCn1nc(-c2ccc(C)s2)nc2c(=O)n(C)c(=O)nc1-2`, the half-maximal cytotoxic concentration (CC50) at 72 h is 18.2 µM.
The compound `Cn1c(=O)nc2n(Cc3ccc(F)cc3)nc(-c3nc4ccccc4s3)nc-2c1=O` returned a CC50 at 72 h of 21.3 µM.
Same read-out and setting: then `CCCCn1nc(-c2ccc(C)o2)[n+]([O-])c2c(=O)n(C)c(=O)nc1-2`, with 6.6 µM; and `CCCCn1nc(-c2ccc[nH]2)[n+]([O-])c2c(=O)n(C)c(=O)nc1-2`, with 1.5 µM; and `Cn1c(=O)[nH]c2nnc(-c3cccs3)nc2c1=O`, with above 80 µM.

A further data set concerns SK-N-SH. The experiment in a line: Cytoprotection against rotenone stress-induced toxicity in human SK-N-SH cells assessed as increase in cell viability after 48 hrs by MTS assay relative to control. It counts as functional. Further details: concentration or dose not given beside the values.
Conditions: not given
Put shortly:
as §1
As for `CCn1nc(-c2ccco2)nc2c(=O)n(C)c(=O)nc1-2`, the Activity is on record as 64%.
Same read-out and setting: in the case of `Cn1c(=O)nc2[nH]nc(-c3cccs3)nc-2c1=O` it was “inactive”; in that of `CCn1nc(-c2ccc(C)o2)nc2c(=O)n(C)c(=O)nc1-2`, 50%.
On the same count and under the same terms, in the case of `CCCCn1nc(-c2ccc(C)s2)[n+]([O-])c2c(=O)n(C)c(=O)nc1-2` it was 27%.
On the same count and under the same terms, then `CCCCn1nc(-c2ncc[nH]2)nc2c(=O)n(C)c(=O)nc1-2`, with 56%; and `CCCCn1nc(-c2ccc(C)o2)nc2c(=O)n(C)c(=O)nc1-2`, with 23%; and `CCn1nc(-c2ccc(C)o2)[n+]([O-])c2c(=O)n(C)c(=O)nc1-2`, with 56%.
On to `CCCCn1nc(-c2ccc(C)s2)nc2c(=O)n(C)c(=O)nc1-2`, for which the Activity was determined as 44%.
Consider `Cn1c(=O)nc2n(Cc3ccc(F)cc3)nc(-c3nc4ccccc4s3)nc-2c1=O`, for which the result was inactive.
On the same count and under the same terms, then `CCCCn1nc(-c2ccc(C)o2)[n+]([O-])c2c(=O)n(C)c(=O)nc1-2`, with 49%.
As to `CCCCn1nc(-c2ccc[nH]2)[n+]([O-])c2c(=O)n(C)c(=O)nc1-2`, the Activity is 49%.

The next data set has as its target T1, Heat shock factor protein 1 (Homo sapiens, UniProt Q00613).
T1 sequence (Q00613 whole entry): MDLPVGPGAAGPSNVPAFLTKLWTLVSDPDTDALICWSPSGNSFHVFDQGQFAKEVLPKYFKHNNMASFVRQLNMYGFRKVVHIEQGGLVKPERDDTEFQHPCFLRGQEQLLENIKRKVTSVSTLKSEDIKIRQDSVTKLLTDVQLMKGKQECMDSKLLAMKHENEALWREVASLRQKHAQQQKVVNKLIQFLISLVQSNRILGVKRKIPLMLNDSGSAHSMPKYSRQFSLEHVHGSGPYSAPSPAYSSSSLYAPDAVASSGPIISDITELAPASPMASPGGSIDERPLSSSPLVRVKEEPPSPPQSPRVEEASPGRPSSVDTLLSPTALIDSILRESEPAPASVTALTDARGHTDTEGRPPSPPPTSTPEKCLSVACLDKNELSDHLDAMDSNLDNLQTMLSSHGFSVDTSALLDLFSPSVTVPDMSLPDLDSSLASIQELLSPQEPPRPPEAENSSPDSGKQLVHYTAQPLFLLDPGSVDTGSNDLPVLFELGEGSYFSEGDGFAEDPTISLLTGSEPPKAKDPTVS
Kind of data set: Amplification of HSF1 transcriptional activity in human heat shock-induced HeLa cells assessed as granule formation treated 1 hr before heat shock challenge measured after 2 hrs without recovery time by immunocytochemical staining.
Conditions: not given
It counts as cell-based. Put shortly: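 HeLa cells given compound 1 h before mild heat shock at 41 °C for 2 h, no recovery; compound diluted 200-fold, 0.3 to 80 µM. Unstressed control plates kept at 37 °C for 3 h. HSF1 immunocytochemical staining, imaged at 10×.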
In the case of `Cn1c(=O)nc2[nH]nc(-c3cccs3)nc-2c1=O`, the EC50 result is “Not Active”.

In another data set the target is T2, Heat shock factor protein 1 (Homo sapiens) (UniProt Q00613).
T2 sequence (whole entry): T1 sequence (Q00613 whole entry)
Kind of data set: Amplification of HSF1 transcriptional activity in human HeLa cells assessed as granule formation pretreated for 3 hrs by immunocytochemical staining. Format: cell-based.
Conditions: not given
Put shortly:
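HeLa cells pretreated with compound 1 h, then mild heat shock 41 °C for 2 h, no recovery; control arm pretreated 3 h at 37 °C without heat shock. Compound diluted 200-fold, 0.3 to 80 µM range.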
For `CCn1nc(-c2ccco2)nc2c(=O)n(C)c(=O)nc1-2`, the outcome was inactive.
For `CCn1nc(-c2ccc(C)o2)nc2c(=O)n(C)c(=O)nc1-2`, the outcome was inactive.
Still for that read-out and setting: then `CCCCn1nc(-c2ccc(C)s2)[n+]([O-])c2c(=O)n(C)c(=O)nc1-2`, with “inactive”.
As for `CCCCn1nc(-c2ncc[nH]2)nc2c(=O)n(C)c(=O)nc1-2`, the outcome was inactive.
Regarding `CCCCn1nc(-c2ccc(C)o2)nc2c(=O)n(C)c(=O)nc1-2`, the result was inactive.
On the same count and under the same terms, in the case of `CCn1nc(-c2ccc(C)o2)[n+]([O-])c2c(=O)n(C)c(=O)nc1-2` it was “inactive”; in that of `CCCCn1nc(-c2ccc(C)s2)nc2c(=O)n(C)c(=O)nc1-2`, “inactive”.
Same read-out and setting: in the case of `Cn1c(=O)nc2n(Cc3ccc(F)cc3)nc(-c3nc4ccccc4s3)nc-2c1=O` it was “inactive”; in that of `CCCCn1nc(-c2ccc(C)o2)[n+]([O-])c2c(=O)n(C)c(=O)nc1-2`, “inactive”.
Consider `CCCCn1nc(-c2ccc[nH]2)[n+]([O-])c2c(=O)n(C)c(=O)nc1-2`, for which the outcome was inactive.
